For experiment [1], the target named is Kappa-type opioid receptor (Cavia porcellus) (UniProt P41144). As to conditions: Ileum, 20 nM.
Experiment [2] shares this target. The experiment is described as follows: Opioid antagonist potency towards opioid receptor kappa 1 determined in guinea pig ileum preparation. It is filed as functional, tissue-based. Put shortly: (§1)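 Electrically stimulated guinea pig ileal longitudinal muscle. Antagonist at 100 nM unless noted (some at 20 nM) was preincubated 15 min, then concentration-response curves to κ agonist ethylketazocine or µ agonist morphine were run with and without antagonist in the same tissue. IC50 ratio taken from the curves; Ke = [antagonist]/(IC50 ratio − 1). Mean ± SEM, n in parentheses.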

The target in experiment [3] is T1, Kappa-type opioid receptor (Rattus norvegicus, UniProt P34975). The experiment is described as follows: Effect on binding to wild-type opioid receptor kappa 1 using [3H]diprenorphine in transiently expressed […] HEK293 cells. The class given is cell-based. Put shortly:
(§2)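 Run in 25 mM HEPES pH 7.4 for 90 min at room temperature, filtered and scintillation counted. Nonspecific binding defined with 10 µM naltrexone. Ki from IC50 by Cheng-Prusoff, mean ± SE of three experiments in duplicate.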

Experiment [4] deals with Mu-type opioid receptor (Cavia porcellus) (UniProt P97266). The experiment can be described thus: Opioid antagonist potency, determined in guinea pig ileum (GPI) preparation, using morphine (mu-opioid) as agonist, expressed as IC50 ratio. The class given is functional, tissue-based. The gist of the method: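 Morphine concentration-response curves in electrically stimulated guinea pig ileal longitudinal muscle, run with and without antagonist (100 nM unless noted, 15 min preincubation) in the same preparation. Result expressed as the IC50 ratio of agonist with versus without antagonist.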
Mu-type opioid receptor (Cavia porcellus), sequence (P97266 whole entry): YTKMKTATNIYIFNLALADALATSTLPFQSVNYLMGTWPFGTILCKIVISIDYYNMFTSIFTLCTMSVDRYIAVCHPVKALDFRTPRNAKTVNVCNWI

Experiment [5] deals with Delta-type opioid receptor (Mus musculus) (UniProt P32300). The experiment is described as follows: Opioid antagonist potency, determined in mouse vas deferens (MVD) preparation, using DADLE (delta-opioid) as agonist, expressed as IC50 ratio. The class given is functional. The gist of the method: (§3)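 Electrically stimulated mouse vas deferens. Antagonist, normally 100 nM, preincubated 15 min before concentration-response curves to δ agonist DADLE, obtained with and without antagonist in the same preparation. IC50 ratio from the curves; Ke = [antagonist]/(IC50 ratio − 1), not computed when ratio <1. Mean ± SEM.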
Delta-type opioid receptor (Mus musculus), sequence (P32300 whole entry): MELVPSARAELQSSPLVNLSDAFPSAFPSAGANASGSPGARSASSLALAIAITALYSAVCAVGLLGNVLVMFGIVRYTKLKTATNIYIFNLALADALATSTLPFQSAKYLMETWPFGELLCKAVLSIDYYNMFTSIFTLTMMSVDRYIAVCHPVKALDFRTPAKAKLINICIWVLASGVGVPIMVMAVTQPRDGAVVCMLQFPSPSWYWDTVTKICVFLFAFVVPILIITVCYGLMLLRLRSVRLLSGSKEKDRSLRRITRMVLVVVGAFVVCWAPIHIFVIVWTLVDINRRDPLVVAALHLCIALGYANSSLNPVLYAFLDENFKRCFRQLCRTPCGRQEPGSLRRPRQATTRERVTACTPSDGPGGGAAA

Experiment [6] concerns the target Kappa-type opioid receptor (Cavia porcellus) (UniProt P41144). The experiment is described as follows: Opioid antagonist potency, determined in the guinea pig ileum (GPI) preparation, by employing EK (kappa-opioid) as agonist, expressed as IC50 ratio. It is filed as functional, tissue-based. The gist of the method:
as §1

Experiment [7] concerns the target Delta-type opioid receptor (Mus musculus) (UniProt P32300). The experiment can be described thus: Opioid antagonist potency, determined in mouse vas deferens (MVD) preparation, using DADLE (delta-opioid) as agonist (Ke=antagonist/IC50 ratio -1). The class given is functional. Put shortly: as §3
Experiment [8] addresses Kappa-type opioid receptor (Rattus norvegicus, UniProt P34975, E297A). The experiment is described as follows: Effect on binding to kappa(Glu297Ala) opioid receptor, using [3H]diprenorphine in transiently expressed […] HEK293 cells. The class given is cell-based. Put shortly:
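Rat κ receptor carrying the Glu297Ala mutation, subcloned in pcDNA3, was transiently expressed in HEK-293 cells by calcium phosphate transfection. Ki was derived by Cheng-Prusoff.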

Experiment [9] has as its target Mu-type opioid receptor (Cavia porcellus) (UniProt P97266). The experiment can be described thus: Opioid antagonist potency, determined in guinea pig ileum (GPI) preparation, using morphine (mu-opioid) as agonist (Ke=antagonist/IC50 ratio -1). The class given is functional, tissue-based. Put shortly:
as §1

For a further experiment, the target named is Mu-type opioid receptor (Rattus norvegicus, UniProt P33535). The experiment can be described thus: Binding affinity towards rat mu-opioid receptor was determined using [3H]diprenorphine as radioligand. The gist of the method: as §2
Mu-type opioid receptor, sequence (P33535 whole entry): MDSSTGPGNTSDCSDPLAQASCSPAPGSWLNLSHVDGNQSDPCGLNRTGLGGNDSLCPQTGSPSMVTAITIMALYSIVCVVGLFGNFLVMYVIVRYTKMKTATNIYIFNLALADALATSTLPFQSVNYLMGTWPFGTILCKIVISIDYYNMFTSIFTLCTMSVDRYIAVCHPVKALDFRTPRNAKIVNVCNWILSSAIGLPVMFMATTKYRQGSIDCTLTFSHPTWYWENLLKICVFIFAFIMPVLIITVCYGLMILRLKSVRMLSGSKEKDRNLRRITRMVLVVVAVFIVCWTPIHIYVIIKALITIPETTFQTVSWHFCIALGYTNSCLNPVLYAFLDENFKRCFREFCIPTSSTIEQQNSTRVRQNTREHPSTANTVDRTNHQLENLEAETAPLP
Experiment [10] has as its target Delta-type opioid receptor (Mus musculus, UniProt P32300). The experiment is described as follows: Binding affinity towards mouse delta-opioid receptor was determined using [3H]diprenorphine as radioligand. Put shortly:
as §2

Experiment [11] deals with T1, Kappa-type opioid receptor. The experiment can be described thus: Binding affinity towards rat opioid receptor kappa 1 was determined using [3H]diprenorphine radioligand. Put shortly:
as §2

Experiment [12] deals with Mu-type opioid receptor (Cavia porcellus) (UniProt P97266). The note with it: Ileum, 20 nM.

SMILES strings stand for the structures.

Consider five molecules from ChEMBL document CHEMBL1134509, “Transformation of a kappa-opioid receptor antagonist to a kappa-agonist by transfer of a guanidinium group from the 5'- to 6'-position of naltrindole” (J Med Chem, 2001).

One may read the Ki as the dissociation constant of the complex between target and ligand, obtained from inhibition or displacement.

T1 sequence (P34975 whole entry): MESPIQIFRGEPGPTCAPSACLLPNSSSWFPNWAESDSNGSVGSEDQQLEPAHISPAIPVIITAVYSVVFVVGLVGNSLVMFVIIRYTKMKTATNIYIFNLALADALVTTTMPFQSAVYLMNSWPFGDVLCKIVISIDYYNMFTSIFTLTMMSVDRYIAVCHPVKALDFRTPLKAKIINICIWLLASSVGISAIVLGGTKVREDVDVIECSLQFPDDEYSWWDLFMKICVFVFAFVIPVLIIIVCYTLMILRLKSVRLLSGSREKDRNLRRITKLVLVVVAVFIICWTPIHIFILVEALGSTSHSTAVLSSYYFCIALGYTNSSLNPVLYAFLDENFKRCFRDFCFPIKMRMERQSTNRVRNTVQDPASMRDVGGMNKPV
Kappa-type opioid receptor (Cavia porcellus), sequence (P41144 whole entry): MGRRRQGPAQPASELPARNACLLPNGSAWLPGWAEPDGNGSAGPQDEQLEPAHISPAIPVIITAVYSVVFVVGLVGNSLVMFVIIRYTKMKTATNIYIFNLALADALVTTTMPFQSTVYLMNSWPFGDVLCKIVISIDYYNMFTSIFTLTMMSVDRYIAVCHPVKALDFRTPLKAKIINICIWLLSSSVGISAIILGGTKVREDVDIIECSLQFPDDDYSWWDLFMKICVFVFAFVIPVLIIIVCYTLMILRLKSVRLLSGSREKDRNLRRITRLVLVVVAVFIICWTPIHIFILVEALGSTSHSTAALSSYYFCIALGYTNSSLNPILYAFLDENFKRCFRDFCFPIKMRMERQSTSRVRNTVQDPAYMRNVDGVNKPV
Kappa-type opioid receptor (Rattus norvegicus, UniProt P34975, E297A), sequence (P34975 whole entry E297A): as the sequence (P34975 whole entry) above, with E297A counted along it
Delta-type opioid receptor, sequence (P32300 whole entry): as the sequence (P32300 whole entry) above

Turning to `N=C(N)Nc1ccc2[nH]c3c(c2c1)C[C@@]1(O)[C@H]2Cc4ccc(O)c5c4[C@@]1(CCN2CC1CC1)[C@H]3O5` [GUANIDINONALTRINDOLE], the IC50 ratio in experiment [1] was 139. This molecule also returned a Ke in experiment [2] of 0.16 nM. This molecule yielded a Ki in [3] of 0.21 nM.

In the case of `N=C(N)Nc1cccc2c3c([nH]c12)[C@@H]1Oc2c(O)ccc4c2[C@@]12CCN(CC1CC1)[C@H](C4)[C@]2(O)C3`, the IC50 ratio in [4] turned out to be 1.4; in [5], 105; in experiment [6] it was 2. The Ke worked out at 100 nM in [2], 0.96 nM in experiment [7] and 238 nM in [9]. Further, the Ki in experiment [3] turned out to be 32.7 nM; in experiment [8], 47.3 nM.

Take `N=C(N)Nc1cccc2[nH]c3c(c12)C[C@@]1(O)[C@H]2Cc4ccc(O)c5c4[C@@]1(CCN2CC1CC1)[C@H]3O5`: the IC50 ratio in experiment [4] stood at 0.34; in experiment [5] it was 1.4; in experiment [6], 2.3. Further, the Ki (on Mu-type opioid receptor; in experiment [10]; in experiment [11]) was above 1000 nM throughout. Besides, the Ke in experiment [2] is 80 nM; in [7], 263 nM.

As to `N=C(N)Nc1ccc2c3c([nH]c2c1)[C@@H]1Oc2c(O)ccc4c2[C@@]12CCN(CC1CC1)[C@H](C4)[C@]2(O)C3`, the IC50 ratio in experiment [5] turned out to be 0.2. For the same molecule, the inhibition constant Ki in [3] is 1.13 nM; in [8], 12.3 nM.

With `Oc1ccc2c3c1O[C@H]1c4[nH]c5c(c4C[C@@]4(O)[C@@H](C2)N(CC2CC2)CC[C@]314)C[C@@]1(O)[C@H]2Cc3ccc(O)c4c3[C@@]1(CCN2CC1CC1)[C@H]5O4`, the IC50 ratio in experiment [1] amounted to 49.8; in experiment [5], 10.4; in experiment [12], 2.6.
